Values after ≈ are worked out from the molar mass of the structure shown.
Tests used:
[1] = system: Trypanosoma brucei brucei; test: Antitrypanosomal activity against Trypanosoma brucei brucei 427 bloodstream form after 48 hrs by Alamar blue assay; format: functional, organism-based; details: Trypanosoma brucei, 427, 48 h
Procedure, shortened: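 Bloodstream parasites in 384-well plates, 24 h preincubation at 37 °C/5% CO2. DMSO dilutions diluted 1:21 in DMEM and added to give final 41.67 to 0.0004 µM; 48 h incubation. 70% Alamar Blue in HMI-9 + 10% FCS added, 2 h at 37 °C then 22 h at room temperature; read at ex 535/em 590 nm.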

[2] = Kinetic solubility of the compound in phosphate buffer at pH 2 by nephelometry; format: physicochemical; details: read-out: Kinetic_solubility
[3] = Partition coefficient, log D of the compound at pH 7.4 by HPLC analysis; format: physicochemical; details: octanol/water
Procedure, shortened: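 Chromatographic gradient HPLC: mobile phase 50 mM ammonium acetate pH 7.4 (or ammonium formate pH 3.0) with an acetonitrile gradient of 0–100% over 10 min; UV detection at 220 and 254 nm.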

[4] = Kinetic solubility of the compound in phosphate buffer at pH 6.5 by nephelometry; format: physicochemical; details: read-out: Kinetic_solubility
Procedure, shortened: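 DMSO stocks spiked into pH 6.5 phosphate buffer or 0.01 M HCl (about pH 2.0), final DMSO 1% (v/v). Solubility range determined by nephelometry.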

[5] = Selectivity index, ratio of IC50 for HEK293 cells to IC50 for Trypanosoma brucei brucei 427 bloodstream form; format: toxicity, cell-based; details: human, read-out: Ratio IC50
Procedure, shortened: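 HEK293 cells (55 µL of 72,727 cells/mL in DMEM + 10% FCS) in 384-well plates, 24 h at 37 °C/5% CO2. Drug diluted 1:21 from DMSO, final 83.34 to 0.0004 µM, 48 h. […] SI relative to T. b. brucei.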

[6] = Half life in human liver microsomes at 1 uM by LC-MS analysis; format: ADME, Microsome
Procedure, shortened: (§1)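 Compound at 1 µM final (1 in 500 dilution of stock) incubated at 37 °C with human liver microsomes in 0.1 M phosphate buffer pH 7.4, 0.4 mg/mL protein. First-order depletion rate from exponential decay fit used to derive in vitro CLint and half-life; predicted hepatic extraction ratio from scaled CLint with liver blood flow 20.7 mL/min/kg.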

[7] = Intrinsic clearance in human liver microsomes at 1 uM after 60 mins by LC-MS analysis; format: ADME, Microsome; details: read-out: CLH; procedure, shortened: as §1
L6 = test: Cytotoxicity against rat L6 cells after 70 hrs by Alamar blue assay; format: cell-based; details: L6, 70 h
Procedure, shortened: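 4000 L-6 cells per well in RPMI 1640 with L-glutamine and 10% FBS. Eleven 3-fold dilutions from 100 to 0.002 µg/mL for 70 h; Alamar Blue 2 h, fluorescence at ex 536/em 588 nm. IC50 by linear regression from sigmoidal curves; podophyllotoxin control.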

Plasmodium falciparum = test: Antimicrobial activity against Plasmodium falciparum NF54 infected in human RBC after 48 hrs by [3H]hypoxanthine incorporation assay; format: functional, organism-based
Procedure, shortened: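 Erythrocytic stage, drug-sensitive strain, in hypoxanthine-free RPMI 1640 with HEPES, NaHCO3, neomycin, Albumax, human A+ red cells at 2.5% haematocrit, 0.3% parasitaemia. Eleven 3-fold dilutions from 100 to 0.002 µg/mL; 37 °C, 4% CO2/3% O2/93% N2. ³H-hypoxanthine added at 48 h, further 24 h, then harvested and scintillation-counted. IC50 by linear regression; chloroquine control.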

Trypanosoma cruzi = test: Antitrypanosomal activity against Trypanosoma cruzi Tulahuen C2C4 amastigotes infected in rat L6 cells after 96 hrs by beta-galactosidase reporter gene assay; format: functional, organism-based; details: Tulahuen C2C4, L6, 96 h
Procedure, shortened: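 L-6 cells (2000/well, RPMI 1640 + 10% FBS, 2 mM L-glutamine) infected after 24 h with 5000 LacZ-expressing trypomastigotes. At 48 h the medium was replaced with eleven 3-fold drug dilutions (100 to 0.002 µg/mL). After 96 h, CPRG/Nonidet substrate added, colour read at 540 nm after 2–6 h. IC50 by linear regression from sigmoidal curves; benznidazole control.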

SMILES	IC50 [1] [µM]	selectivity ratio [5]	further results
Cc1ccoc1C(=O)Nc1cccc(-c2nc3ncccc3o2)c1	0.17	115	solubility kinetic [2]: 6.3 µg/mL (≈ 19.7 µM); logD [3]: 2.9; solubility kinetic [4]: 3.1 µg/mL (≈ 9.71 µM); half-life at 1 µM [6]: 10 min; microsomal CLint at 1 µM [7]: 181 µL/min/mg
COc1ccc(-c2nc3ncccc3o2)cc1NC(=O)c1ccco1	1.1	74	
Cc1ccc(-c2nc3ncccc3o2)cc1NC(=O)c1ccco1	6.2	13	
O=C(Nc1ccc(Cl)c(-c2nc3ncccc3o2)c1)c1ccncc1	3.4		
O=C(Nc1ccc(Cl)c(-c2nc3ncccc3o2)c1)c1ccccn1	5.7	15	
COc1cc([C@@H]2c3cc4c(cc3[C@H](O)[C@H]3COC(=O)[C@H]23)OCO4)cc(OC)c1OC [PODOFILOX]			EC50 (L6): 0.017 µM
O=C(Nc1ccc(F)c(-c2nc3ncccc3o2)c1)c1cscn1	0.76	110	solubility kinetic [2]: 3.1 µg/mL (≈ 9.11 µM); logD [3]: 2.3; solubility kinetic [4]: 3.1 µg/mL (≈ 9.11 µM); half-life at 1 µM [6]: 36 min; microsomal CLint at 1 µM [7]: 48 µL/min/mg
Cc1ccc(NC(=O)c2ccoc2)cc1-c1nc2ncccc2o1	0.31	103	solubility kinetic [2]: 12.5 µg/mL (≈ 39.1 µM); logD [3]: 2.7; solubility kinetic [4]: 6.3 µg/mL (≈ 19.7 µM); half-life at 1 µM [6]: 10 min; microsomal CLint at 1 µM [7]: 176 µL/min/mg
O=C(Nc1cccc(-c2nc3ncccc3o2)c1F)c1ccco1	> 10		
O=C(Nc1cc(F)cc(-c2nc3ncccc3o2)c1)c1ccco1	> 10		
O=C(Nc1cccc(-c2nc3ncccc3o2)c1Cl)c1ccco1	> 10		
O=C(Nc1cccc(-c2nc3ncccc3o2)c1)c1ccoc1	0.6	89	
O=C(Nc1cccc(-c2nc3ncc(-c4ccc(Cl)cc4)cc3o2)c1)c1ccco1	0.55	150	
Cc1ccc(NC(=O)c2cnco2)cc1-c1nc2ncccc2o1	> 10		
CN(C(=O)c1ccccc1)c1ccc(Cl)c(-c2nc3ncccc3o2)c1	> 10		
Cc1c(NC(=O)c2ccco2)cccc1-c1nc2ncccc2o1	> 10		
Cc1ccoc1C(=O)Nc1ccc(F)c(-c2nc3ncccc3o2)c1	0.1	840	solubility kinetic [2]: 1.6 µg/mL (≈ 4.74 µM); logD [3]: 2.9; solubility kinetic [4]: 1.6 µg/mL (≈ 4.74 µM); half-life at 1 µM [6]: 9 min; microsomal CLint at 1 µM [7]: 202 µL/min/mg
O=C(Nc1cc(-c2nc3ncccc3o2)ccc1F)c1ccco1	6.3	13	
O=C(Nc1ccc(Cl)c(-c2nc3ncccc3o2)c1)c1ccno1	3.2		
O=C(Nc1ccc(Cl)c(-c2nc3ncccc3o2)c1)c1cnco1	1.5	> 45	
Cc1ccc(NC(=O)c2cscn2)cc1-c1nc2ncccc2o1	2.6	32	
O=C(Nc1ccc(Cl)c(-c2nc3ncccc3o2)c1)c1cccnc1	> 10		
O=C(Nc1ccc(Cl)c(-c2nc3ccccc3o2)c1)c1ccco1	> 10		
CCN(CC)CCCC(C)Nc1ccnc2cc(Cl)ccc12 (stereo not drawn) [CHLOROQUINE]			EC50 (Plasmodium falciparum): 0.006 µM

SMILES	IC50 [1] [µM]	selectivity ratio [5]	further results
Cc1ccc(NC(=O)c2ccco2)cc1-c1nc2ncccc2o1	0.94	> 88	
Cc1ccc(NC(=O)c2occc2C)cc1-c1nc2ncccc2o1	0.57	145	solubility kinetic [2]: 1.6 µg/mL (≈ 4.8 µM); logD [3]: 3.3; solubility kinetic [4]: < 1.6 µg/mL; half-life at 1 µM [6]: 8 min; microsomal CLint at 1 µM [7]: 228 µL/min/mg
O=C(Nc1ccc(F)c(-c2nc3ncccc3o2)c1)c1ccoc1	0.12	680	solubility kinetic [2]: 12.5 µg/mL (≈ 38.7 µM); logD [3]: 2.4; solubility kinetic [4]: 6.3 µg/mL (≈ 19.5 µM); half-life at 1 µM [6]: 11 min; microsomal CLint at 1 µM [7]: 154 µL/min/mg
COCC(=O)Nc1ccc(Cl)c(-c2nc3ncccc3o2)c1	> 10		
O=C(Nc1cncc(-c2nc3ncccc3o2)c1)c1ccco1	> 10		
O=C(Nc1ccc(F)c(-c2nc3ncccc3o2)c1)c1cnco1	2	43	solubility kinetic [2]: 6.3 µg/mL (≈ 19.4 µM); logD [3]: 1.7; solubility kinetic [4]: 6.3 µg/mL (≈ 19.4 µM); half-life at 1 µM [6]: 124 min; microsomal CLint at 1 µM [7]: 14 µL/min/mg
CN(C(=O)c1ccoc1)c1ccc(Cl)c(-c2nc3ncccc3o2)c1	> 10		
O=C(Nc1ccc(Cl)c(-c2nc3ncccc3o2)c1)c1c[nH]cn1	> 10		
O=C(Nc1cccc(-c2nc3ncccc3[nH]2)c1)c1ccoc1	1	39	
O=C(Nc1cc(-c2nc3ncccc3o2)ccc1Cl)c1ccco1	> 10		
O=C(Nc1cccc(-c2nc3ncccc3o2)c1)c1cnco1	2.9	29	
O=C(Nc1cccc(-c2nc3ncccc3o2)c1)c1ccco1	0.34	> 245	
O=C(Cn1ccnc1[N+](=O)[O-])NCc1ccccc1 [BENZNIDAZOLE]			EC50 (Trypanosoma cruzi): 1.46 µM
O=C(Nc1cccc(-c2nc3ncc(-c4ccccc4)cc3o2)c1)c1ccco1	0.12	84	
O=C(Nc1ccc(Cl)c(-c2nc3ncccc3o2)c1)c1cc[nH]n1	> 10		
O=C(Nc1cccc(-c2nc3ncccc3o2)c1)c1cscn1	1.3	63	
O=C(Nc1ccc(F)c(-c2nc3ncccc3o2)c1)c1ccco1	0.29	290	
COc1ccc(-c2cnc3nc(-c4cccc(NC(=O)c5ccco5)c4)oc3c2)cc1	0.63	130	
O=C(Nc1cc(-c2nc3ncccc3o2)ccn1)c1ccco1	> 10		
COc1cccc(C(=O)Nc2ccc(Cl)c(-c3nc4ncccc4o3)c2)c1	> 10		
COc1ccccc1C(=O)Nc1ccc(Cl)c(-c2nc3ncccc3o2)c1	> 10		
O=C(Nc1ccc(Cl)c(-c2nc3ncccc3o2)c1)c1cc2ccccc2o1	> 10		
O=C(Nc1cccc(-c2nc3ncccc3[nH]2)c1)c1ccco1	0.78	54	
Cc1ccoc1C(=O)Nc1ccc(Cl)c(-c2nc3ncccc3o2)c1	0.65	> 130	

— ChEMBL document CHEMBL2407056, “3-(Oxazolo[4,5-b]pyridin-2-yl)anilides as a novel class of potent inhibitors for the kinetoplastid Trypanosoma brucei, the causative agent for human African trypanosomiasis” (Eur J Med Chem, 2013)
